We go through 32 molecules from ChEMBL document CHEMBL2163238, “Design, synthesis, and biological evaluation of N-alkylated deoxynojirimycin (DNJ) derivatives for the treatment of dengue virus infection” (J Med Chem, 2012).

The structures appear in SMILES notation. Some results are limits rather than exact numbers.

Series [1] in a line: Selectivity index, ratio of CC50 for BHK cells to EC50 for DENV-2 NGC infected in BHK cells. The procedure, abridged:
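BHK cells infected with DENV-2 New Guinea C at MOI 0.01 for 1 h, then compounds at 0.1–100 μM for 48 h at 37 °C. Supernatant titrated on Vero cells under 0.5% methylcellulose, 3–5 days; foci by 4G2 immunostaining or crystal violet plaques. EC50 from yield curves; MTT CC50 in uninfected BHK; SI = CC50/EC50.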

The test system of a further series is dengue virus type 2. Briefly: Antiviral activity against 0.01 MOI DENV-2 NGC infected in BHK cells assessed as reduction in viral titer after 48 hrs. Type of series: functional, organism-based. The procedure, abridged: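 BHK cells infected with DENV-2 New Guinea C at MOI 0.01 for 1 h. Inoculum removed, then compounds at 0.1–100 μM for 48 h at 37 °C. Supernatants titrated on Vero monolayers as 10-fold dilutions under 0.5% methylcellulose for 3–5 days. Foci detected by 4G2 immunostaining or crystal violet plaques. EC50 from dose–response curves, mean of 3 independent experiments.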

The nature of series [2]: Cytotoxicity against MDBK cells assessed as cell viability by MTT assay. Type of series: cell-based, Bos taurus. As to conditions: cattle. For orientation: Tetrazolium dyes change colour on reduction, which living cells bring about.
The nature of series [3]: Cytotoxicity against BHK cells assessed as cell viability by MTT assay. Type of series: cell-based, Mesocricetus auratus. The note with it: hamster.
Series [4] in a line: Selectivity index, ratio of CC50 for MDBK cells to EC50 for BVDV NADL infected in MDBK cells. The method, boiled down:
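MDBK cells infected with BVDV NADL at MOI 1, 1 h at 37 °C, washed, then compounds at 0.1–100 μM. Media harvested at 22 h, plaque-titrated on MDBK under 1% methylcellulose for 3 days, neutral red or direct count. EC50 from yield curves; MTT CC50 in uninfected MDBK; SI = CC50/EC50.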

A short description of series [5]: Antiviral activity against 1 MOI BVDV NADL infected in MDBK cells assessed as reduction in viral titer after 22 hrs. Type of series: functional, cell-based, Bovine viral diarrhea virus 1-NADL. The procedure, abridged: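 MDBK cells (2×10^5) infected 24 h after seeding with BVDV NADL at MOI 1, with 1 h adsorption at 37 °C. Washed, then compounds at 0.1–100 μM. Media harvested 22 h post-infection and plaque-titrated on MDBK under 1% methylcellulose for 3 days. Plaques counted directly or after neutral red staining. EC50 from dose–response curves, mean of 3 independent experiments.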

Setting [6] is: Bovine viral diarrhea virus isolates and strains, MDBK, 22 h.

With `OC[C@@H]1[C@@H](O)[C@H](O)[C@@H](O)CN1CCCCCCOc1c(F)c(F)c(F)c(F)c1F`, the “Ratio CC50/EC50” value in series [1] was >294; in series [4], >500. For the same molecule, the EC50 in the series with dengue virus type 2 stood at 1.7 µM; in series [5] (setting [6]), 1 µM. The CC50 in series [2] and in series [3] was > 500 µM in each case.
As to `OC[C@@H]1[C@@H](O)[C@H](O)[C@@H](O)CN1CCCc1ccc(OC2CCCCC2)cc1`, the CC50 in series [2] was determined as 295 µM. The “Ratio CC50/EC50” value in series [4] worked out at 54. Besides, the EC50 in series [5] (setting [6]) stood at 5.5 µM.
In the case of `OC[C@@H]1[C@@H](O)[C@H](O)[C@@H](O)CN1CCCCCCOc1ccccc1F`, the CC50 in series [2] was > 500 µM. In addition, the “Ratio CC50/EC50” value in series [4] is >179. Moreover, the EC50 in series [5] (setting [6]) came out at 2.8 µM.
With `CCC1CCCCC1OCCCCCCN1C[C@H](O)[C@@H](O)[C@H](O)[C@H]1CO` (stereo partly specified), the CC50 in series [2] amounted to 450 µM. Further, in series [4], the “Ratio CC50/EC50” value is 300. Also, the EC50 in series [5] (setting [6]) is 1.5 µM.
Turning to `Cc1ccc(C(C)C)c(OCCCCCCN2C[C@H](O)[C@@H](O)[C@H](O)[C@H]2CO)c1`, the CC50 in series [2] stood at 62 µM. In addition, the “Ratio CC50/EC50” value in series [4] stood at 103. Moreover, in series [5] (setting [6]), the EC50 was 0.6 µM.
`CC1CCC(OCCCCCCN2C[C@H](O)[C@@H](O)[C@H](O)[C@H]2CO)CC1C` (stereo partly specified): the Ratio CC50/EC50 in series [1] was > 1250; in series [4], >143. Moreover, the EC50 in the series with dengue virus type 2 is 0.4 µM; in series [5] (setting [6]), 3.5 µM. For the same molecule, the CC50 in series [2] and in series [3] was > 500 µM in each case.
`CCCOc1ccccc1CCCN1C[C@H](O)[C@@H](O)[C@H](O)[C@H]1CO`: the entries for the “Ratio CC50/EC50” value in series [1] and in series [4] were >156 and >625, respectively. Also, the EC50 with dengue virus type 2 turned out to be 3.2 µM; in series [5] (setting [6]) it was 0.8 µM. Further, the CC50 in series [2] and in series [3] was > 500 µM each time.
For the molecule `CC/C=C\CCCCCN1C[C@H](O)[C@@H](O)[C@H](O)[C@H]1CO`, the CC50 in series [2] is > 500 µM. Also, the “Ratio CC50/EC50” value in series [4] was >45. Moreover, the EC50 in series [5] (setting [6]) amounted to 11 µM.
The corresponding values for `CCC(CC)OCCCCCCN1C[C@H](O)[C@@H](O)[C@H](O)[C@H]1CO` are 450 µM, 150 and 3 µM.
As to `Cc1cccc(OCCCCCCN2C[C@H](O)[C@@H](O)[C@H](O)[C@H]2CO)c1.Cl`, the “Ratio CC50/EC50” value in series [4] is listed as >1250. Besides, the EC50 in series [5] (mdbk) is 0.4 µM.
On to `OC[C@@H]1[C@@H](O)[C@H](O)[C@@H](O)CN1CCCCCCOc1ccc(OC(F)(F)F)cc1`, for which the “Ratio CC50/EC50” value in series [1] was >833; in series [4], >385. The figures for the concentration giving a half-maximal response (EC50) (in the series with dengue virus type 2; in series [5] (setting [6])) were 0.6 µM and 1.3 µM, respectively. The CC50 in series [2] and in series [3] was > 500 µM each time.
On to `OC[C@@H]1[C@@H](O)[C@H](O)[C@@H](O)CN1CCCCCCOc1cccnc1`, for which, in series [2], the CC50 was > 500 µM. In addition, the “Ratio CC50/EC50” value in series [4] is >200. Further, the EC50 in series [5] (setting [6]) stood at 2.5 µM.
On to `CCCCCCCCCN1C[C@H](O)[C@@H](O)[C@H](O)[C@H]1CO`, for which the CC50 in series [2] came out at 350 µM. The “Ratio CC50/EC50” value in series [4] came out at 318. For the same molecule, the concentration giving a half-maximal response (EC50) in series [5] (setting [6]) amounted to 1.1 µM.
Regarding `OC[C@@H]1[C@@H](O)[C@H](O)[C@@H](O)CN1CCCCCCOC1CCCCC1C1CCCCC1` (stereo partly specified), the CC50 in series [2] turned out to be 200 µM. In series [4], the “Ratio CC50/EC50” value is given as 400. Besides, in series [5] (setting [6]), the EC50 was 0.5 µM.
Regarding `COc1ccc(OCCCCCCN2C[C@H](O)[C@@H](O)[C@H](O)[C@H]2CO)cc1`, the “Ratio CC50/EC50” value in series [1] is listed as >125; in series [4], >500. The results for the EC50 (in the series with dengue virus type 2; in series [5] (setting [6])) were 4 µM and 1 µM, respectively. For the same molecule, the CC50 in series [2] and in series [3] was > 500 µM in each case.
In the case of `OC[C@@H]1[C@@H](O)[C@H](O)[C@@H](O)CN1CCCc1cccc(OC2CCCCC2)c1`, the CC50 in series [2] was found to be 390 µM. For the same molecule, the “Ratio CC50/EC50” value in series [4] is reported as 111. Also, the EC50 in series [5] (setting [6]) amounted to 3.5 µM.
On the same counts, the results for `CC1CCCC(OCCCCCCN2C[C@H](O)[C@@H](O)[C@H](O)[C@H]2CO)C1` (stereo partly specified) are > 500 µM, >1667 and 0.3 µM.
As for `OC[C@@H]1[C@@H](O)[C@H](O)[C@@H](O)CN1CCCCCCOc1cc(Cl)ccc1Cl`, the CC50 in series [2] came to 320 µM. Further, in series [4], the “Ratio CC50/EC50” value is 213. In addition, the EC50 in series [5] (setting [6]) was 1.5 µM.
As to `CCC1CCC(OCCCCCCN2C[C@H](O)[C@@H](O)[C@H](O)[C@H]2CO)CC1` (stereo partly specified), the “Ratio CC50/EC50” value in series [1] is recorded as 1583; in series [4], >1250. Further, the EC50 with dengue virus type 2 was 0.3 µM; in series [5] (setting [6]), 0.4 µM. Also, the CC50 in series [2] is > 500 µM; in series [3] it was 475 µM.
Turning to `CCCCC1CCC(OCCCCCCN2C[C@H](O)[C@@H](O)[C@H](O)[C@H]2CO)CC1` (stereo partly specified), the CC50 in series [2] worked out at 190 µM. Also, the “Ratio CC50/EC50” value in series [4] turned out to be 106. For the same molecule, the EC50 in series [5] (setting [6]) came to 1.8 µM.
As for `Cc1ccc(C(C)C)cc1OCCCCCCN1C[C@H](O)[C@@H](O)[C@H](O)[C@H]1CO`, the CC50 in series [2] is 90 µM. Also, the “Ratio CC50/EC50” value in series [4] was 129. Besides, in series [5] (setting [6]), the concentration for a half-maximal effect (EC50) was determined as 0.7 µM.
As for `OC[C@@H]1[C@@H](O)[C@H](O)[C@@H](O)CN1CC/C=C\CCOc1cc(F)ccc1F`, the “Ratio CC50/EC50” value was >59 in series [1] and >250 in series [4]. Further, the EC50 in the series on dengue virus type 2 came out at 8.5 µM; in series [5] (setting [6]), 2 µM. The CC50 in series [2] is > 500 µM.
Regarding `CC1CCCC(OCCCCCCN2C[C@H](O)[C@@H](O)[C@H](O)[C@H]2CO)C1C` (stereo partly specified), the half-maximal cytotoxic concentration (CC50) in series [2] is > 500 µM. The “Ratio CC50/EC50” value in series [4] is listed as >417. Further, the concentration for a half-maximal effect (EC50) in series [5] (setting [6]) worked out at 1.2 µM.
Turning to `OC[C@@H]1[C@@H](O)[C@H](O)[C@@H](O)CN1CCCCCCOc1c(F)cc(F)cc1F`, in series [2], the CC50 was > 500 µM. Further, the “Ratio CC50/EC50” value in series [4] is recorded as >100. Further, the EC50 in series [5] (setting [6]) is 5 µM.
As for `CC1CC(OCCCCCCN2C[C@H](O)[C@@H](O)[C@H](O)[C@H]2CO)CC(C)(C)C1` (stereo partly specified), the CC50 in series [2] is 250 µM. For the same molecule, in series [4], the “Ratio CC50/EC50” value stood at 312. For the same molecule, the EC50 in series [5] (setting [6]) turned out to be 0.8 µM.
`CCCCCC#CCCN1C[C@H](O)[C@@H](O)[C@H](O)[C@H]1CO`: the CC50 in series [2] was > 500 µM. Also, in series [5] (setting [6]), the EC50 is > 100 µM.
For the molecule `OC[C@@H]1[C@@H](O)[C@H](O)[C@@H](O)CN1CCCCCCOc1ccccc1C(F)(F)F`, the CC50 in series [2] is > 500 µM. The “Ratio CC50/EC50” value in series [4] was >500. In addition, the EC50 in series [5] (setting [6]) worked out at 1 µM.
On the same counts, the results for `Cc1ccc(C(C)(C)C)c(OCCCCCCN2C[C@H](O)[C@@H](O)[C@H](O)[C@H]2CO)c1` are 85 µM, 142 and 0.6 µM.
On the same counts, the results for `CCCC1CCCCC1OCCCCCCN1C[C@H](O)[C@@H](O)[C@H](O)[C@H]1CO` (stereo partly specified) are 150 µM, 300 and 0.5 µM.
`CC(C)C(OCCCCCCN1C[C@H](O)[C@@H](O)[C@H](O)[C@H]1CO)C(C)C`: the CC50 in series [2] was > 500 µM. Further, the “Ratio CC50/EC50” value in series [4] was >67. Further, in series [5] (setting [6]), the EC50 was 7.5 µM.
`OC[C@@H]1[C@@H](O)[C@H](O)[C@@H](O)CN1CCCc1ccccc1OC1CCCCC1`: the CC50 in series [2] was found to be 420 µM. Besides, the “Ratio CC50/EC50” value in series [4] was >175. The EC50 in series [5] (setting [6]) worked out at 24 µM.
On to `OC[C@@H]1[C@@H](O)[C@H](O)[C@@H](O)CN1CC/C=C/CCOc1cc(F)ccc1F`, for which the results for the “Ratio CC50/EC50” value in series [1] and in series [4] were >227 and >556, respectively. In addition, the EC50 was 2.2 µM in the series on dengue virus type 2 and 0.9 µM in series [5] (setting [6]). Also, the CC50 in series [3] is > 500 µM.

The EC50 is the concentration that produces a half-maximal response. In general, CC50 refers to the concentration that lowers cell viability or growth by half.
